Measurements taken from ChEMBL document CHEMBL1123510, “Investigation of the structural requirements for the kappa-selective opioid receptor antagonist, 6 beta,6 beta'-[ethylenebis(oxyethyleneimino)]bis[17-(cyclopropylmethyl)- 4,5 alpha-epoxymorphinan-3,14-diol] (TENA)” (J Med Chem, 1986).

Legend:
Format in all cases: functional
[1] = Ratio of IC50 of ethylketazocine (EK) in the presence of compound to IC50 of ethylketazocine in the absence of compound
In short: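 Guinea pig ileum longitudinal muscle, electrically stimulated; the kappa agonist ethylketazocine (EK) was run with and without the test antagonist, given at 20 nM or 2 nM depending on the compound. The IC50 ratio is EK IC50 with antagonist over EK IC50 alone.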

[2] = species on record: Cavia porcellus; assay: Inhibitory concentration of compound was measured in muscle of the guinea pig ileum; conditions: Muscle tissue
In short: (§1)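 Electrically stimulated longitudinal muscle of guinea pig ileum; agonist IC50 for inhibition of the twitch, with potency expressed relative to a control morphine IC50 run in the same preparation.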

[3] = species on record: Cavia porcellus; assay: The agonist potency of compound was determined relative to control morphine IC50; in short: as §1
[4] = species on record: Cavia porcellus; assay: Inhibitory concentration of morphine was measured in muscle of the guinea pig ileum; conditions: Muscle tissue; in short: as §1

SMILES	IC50 ratio [1]	IC50 [2]	Relative potency [3]	IC50 [4]
N=C(N)NCCOCCOCCN[C@@H]1CC[C@@]2(O)C3Cc4ccc(O)c5c4C2(CCN3CC2CC2)[C@H]1O5.O=S(=O)(O)O (some centres not stated)	1	11.4 nM	9.1	104 nM
Oc1ccc2c3c1O[C@H]1[C@H](NCCOCCOCCNCc4ccccc4)CC[C@@]4(O)C(C2)N(CC2CC2)CCC314 (some centres not stated)	3.1	206 nM	5.2	107 nM
NCCOCCOCCN[C@@H]1CC[C@@]2(O)C3Cc4ccc(O)c5c4C2(CCN3CC2CC2)[C@H]1O5 (some centres not stated)	1.1	21.1 nM	5.8	123 nM
